According to publication PMC4161153 (Journal of Medicinal Chemistry, 2014):

Target: T1, human TLR8 (Homo sapiens, UniProt Q9NR97)
T1 sequence (Q9NR97 27-1041): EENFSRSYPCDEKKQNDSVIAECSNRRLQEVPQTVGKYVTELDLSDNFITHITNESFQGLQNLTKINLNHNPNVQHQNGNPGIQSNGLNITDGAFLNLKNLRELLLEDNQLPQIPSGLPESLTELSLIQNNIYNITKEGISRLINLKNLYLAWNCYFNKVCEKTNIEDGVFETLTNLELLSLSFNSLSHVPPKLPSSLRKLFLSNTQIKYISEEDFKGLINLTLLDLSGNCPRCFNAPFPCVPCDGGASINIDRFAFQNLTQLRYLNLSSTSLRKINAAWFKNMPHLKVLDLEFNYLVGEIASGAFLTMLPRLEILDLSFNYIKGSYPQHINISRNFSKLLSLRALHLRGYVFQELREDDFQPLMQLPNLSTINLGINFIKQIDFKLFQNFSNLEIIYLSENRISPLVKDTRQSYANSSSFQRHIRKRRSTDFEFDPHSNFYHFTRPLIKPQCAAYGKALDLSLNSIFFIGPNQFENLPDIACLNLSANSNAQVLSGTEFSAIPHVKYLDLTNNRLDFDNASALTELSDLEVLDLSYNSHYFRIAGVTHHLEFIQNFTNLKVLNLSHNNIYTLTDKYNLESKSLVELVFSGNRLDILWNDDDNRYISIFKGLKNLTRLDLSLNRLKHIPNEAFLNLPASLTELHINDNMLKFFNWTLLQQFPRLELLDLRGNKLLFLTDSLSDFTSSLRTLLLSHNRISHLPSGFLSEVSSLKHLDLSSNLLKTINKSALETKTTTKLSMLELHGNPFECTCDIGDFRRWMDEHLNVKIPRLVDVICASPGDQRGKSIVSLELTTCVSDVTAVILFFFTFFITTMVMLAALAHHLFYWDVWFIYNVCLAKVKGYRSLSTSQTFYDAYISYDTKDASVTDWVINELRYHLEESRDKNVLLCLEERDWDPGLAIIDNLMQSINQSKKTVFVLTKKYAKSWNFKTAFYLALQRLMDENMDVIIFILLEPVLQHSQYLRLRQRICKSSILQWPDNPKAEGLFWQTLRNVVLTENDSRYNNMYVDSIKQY
Assay: Human TLR8-specific reporter gene assay
Type: cell-based
Settings: HEK293 cells, NF-κB induction

SMILES	hTLR8 Agonistic Activity (EC50)
CCCCCn1c(N)nc2c(Cc3ccccc3)cccc21 [Compound 31m, 4-Benzyl-1-pentyl-1H-benzo[d]imidazol-2-amine]	abrogated activity
CCCCCn1c(N)nc2c(OCc3ccccc3)cccc21 [Compound 35, 4-Benzyloxy-1-pentyl-1H-benzoimidazol-2-ylamine]	abrogated activity
CCCCCn1c(NC(C)=O)nc2ccccc21 [Compound 10, N-(1-Pentyl-1H-benzo[d]imidazol-2-yl)acetamide]	completely abrogated activity
CCCCCn1c(N)nc2c(-c3ccccc3)cccc21 [Compound 31l, 1-Pentyl-4-phenyl-1H-benzo[d]imidazol-2-amine]	abrogated activity
NCc1cccc(Cn2c(N)nc3ccccc32)c1 [Compound 8f, 1-(3-(Aminomethyl)benzyl)-1H-benzo[d]imidazol-2-amine]	neither 8d nor 8f were active
Nc1nc2ccccc2n1Cc1ccccc1 [Compound 8d, 1-Benzyl-1H-benzo[d]imidazol-2-amine]	neither 8d nor 8f were active
CCCCOC(=O)n1c(N)nc2ccccc21 [Compound 9, Butyl 2-amino-1H-benzo[d]imidazole-1-carboxylate]	completely abrogated activity

Tested on: not listed separately
Assay: Chemical stability of the free base
Type: physicochemical
Settings: rapid formation of overoxidized 3-ol derivative 5 via autoxidation

SMILES	Stability of the compound (free base)
CCCCC1C(N)=Nc2ccccc21.Cl (stereo not drawn) [Compound 4]	exceedingly unstable

Tested on: natural killer lymphocytes
Assay: CD69 upregulation by flow cytometry in whole human blood
Type: cell-based
Settings: overnight 37 °C, CD3–CD56+ cells, Figure 4
Outline: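 Heparin-anticoagulated whole blood from healthy volunteers was incubated overnight at 37 °C with graded concentrations of test compound, a TLR7-agonist reference or medium. Cells were stained for 30 min at 37 °C in the dark with CD3-PE, CD56-APC and CD69-PE-Cy7. Erythrocytes were lysed and leukocytes fixed in one step. CD69 was read on CD3⁻CD56⁺ NK cells from 100,000 gated events.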

SMILES	CD69 upregulation in NK lymphocytes
CCCCCn1c(N)nc2c(C)cccc21 [Compound 31a, 4-Methyl-1-pentyl-1H-benzo[d]imidazol-2-amine]	complete absence of CD69 upregulation
